The values that follow come from ChEMBL document CHEMBL1136225, “Selective 3-amino-2-pyridinone acetamide thrombin inhibitors incorporating weakly basic partially saturated heterobicyclic P1-arginine mimetics” (Bioorg Med Chem Lett, 2003).

One series addresses Coagulation factor X (Homo sapiens, UniProt P00742). Description: Inhibitory activity against coagulation factor X. In outline:
(§1)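 Amidolytic enzyme assays with chromogenic substrates for thrombin, trypsin and factor Xa; Ki derived from IC50 by Cheng–Prusoff, or from reaction velocity equations with and without inhibitor using the relevant Km.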

Series [1] is filed under the species Homo sapiens. Description: Concentration required to double the activated partial thromboplastin time in human plasma. The class given is functional. In outline: (§2)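 Standard clotting assays (APTT, PT and TT) run in human plasma; value is the inhibitor concentration required to double each clotting time.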
For series [2], the species on record is Homo sapiens. The series can be described thus: Concentration required to double the prothrombin time in human plasma. Type of series: functional. In outline: as §2
Series [3] is filed under the species Homo sapiens. The series can be described thus: Concentration required to double the thrombin time in human plasma. Type of series: functional. The method, boiled down:
as §2

The target in series [4] is T1, Serine protease 1 (Bos taurus) (UniProt P00760).
T1 sequence (whole entry): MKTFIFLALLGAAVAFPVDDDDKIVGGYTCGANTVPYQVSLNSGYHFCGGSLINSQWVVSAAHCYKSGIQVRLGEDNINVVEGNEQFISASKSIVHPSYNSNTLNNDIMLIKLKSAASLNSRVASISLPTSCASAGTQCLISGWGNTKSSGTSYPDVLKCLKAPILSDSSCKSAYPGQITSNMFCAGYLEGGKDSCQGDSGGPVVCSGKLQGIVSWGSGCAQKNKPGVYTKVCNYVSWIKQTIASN
Description: Selectivity for inhibition of thrombin to that of trypsin. The method, boiled down: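 Selectivity expressed as Ki(trypsin)/Ki(thrombin), with both Ki values from chromogenic-substrate amidolytic assays.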

A short description of series [5]: pKa value was determined. The class given is physicochemical.
Series [6] addresses T2, Serine protease 1 (Bos taurus, UniProt P00760).
T2 sequence (P00760 whole entry): T1 sequence (whole entry)
The series can be described thus: Inhibitory activity against Trypsin. In outline:
as §1

A further series deals with Prothrombin (Homo sapiens, UniProt P00734). The series can be described thus: Inhibitory activity against thrombin. In outline: as §1
Series [7] concerns the target T2, Serine protease 1. The series can be described thus: Inhibitory activity was evaluated against Trypsin; Inactive. The method, boiled down: as §1
Series [8] addresses T2, Serine protease 1. Description: Inhibitory activity against Trypsin; Inactive. The method, boiled down: as §1

The structures appear in SMILES notation.

Coagulation factor X, sequence (P00742 41-179 limits assumed): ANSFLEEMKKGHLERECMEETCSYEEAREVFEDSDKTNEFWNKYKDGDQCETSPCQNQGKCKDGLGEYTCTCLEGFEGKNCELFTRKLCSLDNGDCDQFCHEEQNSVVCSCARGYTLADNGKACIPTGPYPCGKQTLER
Coagulation factor X, sequence (P00742 235-488 limits assumed): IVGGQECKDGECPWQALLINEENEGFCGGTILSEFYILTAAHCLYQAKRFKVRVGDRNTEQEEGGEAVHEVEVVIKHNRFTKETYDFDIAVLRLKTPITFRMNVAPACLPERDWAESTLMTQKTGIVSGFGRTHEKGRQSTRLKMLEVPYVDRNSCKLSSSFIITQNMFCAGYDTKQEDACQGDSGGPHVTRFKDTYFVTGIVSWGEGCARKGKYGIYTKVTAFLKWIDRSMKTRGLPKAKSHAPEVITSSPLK

In the case of `Cc1ccc(NS(=O)(=O)Cc2ccccc2)c(=O)n1CC(=O)NC1CCc2n[nH]cc2C1` (stereo unspecified), at Coagulation factor X, the inhibition constant (Ki) – broadly, a dissociation constant, usually derived from enzyme kinetics or from competition with a known ligand – is 99 µM. Further, the Concentration was 272 µM in the series listed under Homo sapiens [1], greater than 400 µM in the series filed under Homo sapiens [2] and 105 µM in the series listed under Homo sapiens [3]. The molecule further registered a Selectivity in [4] of 93. Also, the pKa (usually the negative logarithm of the acid dissociation constant) in series [5] worked out at 3.7.
Take `Cc1ccc(NS(=O)(=O)Cc2ccccc2)c(=O)n1CC(=O)NC1CCc2nn(C)cc2C1` (stereo unspecified): the inhibition constant Ki on Serine protease 1 [6] is 807 µM; at Coagulation factor X, 90.2 µM. In addition, the Concentration in the series filed under Homo sapiens [1] is greater than 200 µM; in the series filed under Homo sapiens [2], greater than 400 µM; in the series filed under Homo sapiens [3] it was 375 µM. The molecule also had a Selectivity in [4] of 32. Further, the pKa in series [5] is 3.2.
Turning to `Cc1ccc(NS(=O)(=O)Cc2ccccc2)c(=O)n1CC(=O)NCC1CCc2nn(C)cc2C1` (stereo unspecified), the results for the Ki at Serine protease 1 [6], at Coagulation factor X and at Prothrombin were 557 µM, 95 µM and 11.8 µM, respectively. Moreover, the Concentration is 318 µM in the series listed under Homo sapiens [1], greater than 400 µM in the series listed under Homo sapiens [2] and 105 µM in the series listed under Homo sapiens [3]. For the same molecule, the Selectivity in series [4] is 47. The pKa in series [5] was 3.6.
As to `Cc1ccc(NS(=O)(=O)Cc2ccccc2)c(=O)n1CC(=O)NCC1CCc2n[nH]cc2C1` (stereo unspecified), the results for the inhibition constant (Ki) at Coagulation factor X, at Serine protease 1 [7] and on Prothrombin were 103 µM, “Not Active” and 0.17 µM, respectively. In addition, the Concentration was found to be 20.5 µM in the series listed under Homo sapiens [1], 30.6 µM in the series listed under Homo sapiens [2] and 5.2 µM in the series listed under Homo sapiens [3]. For the same molecule, the pKa in series [5] came to 4.
In the case of `Cc1ccc(NS(=O)(=O)Cc2ccccc2)c(=O)n1CC(=O)NCC1CCc2nc(N)sc2C1` (stereo unspecified), the inhibition constant (Ki) at Coagulation factor X worked out at 106 µM; on Prothrombin it was 2.5 µM. For the same molecule, the Concentration was found to be 121 µM in the series filed under Homo sapiens [1], 334 µM in the series listed under Homo sapiens [2] and 44 µM in the series filed under Homo sapiens [3].
In turn, `Cc1ccc(NS(=O)(=O)Cc2ccccc2)c(=O)n1CC(=O)NC1CCc2nc(N)sc2C1` (stereo unspecified) displayed a pKa in series [5] of 6.1.
Regarding `Cc1ccc(NS(=O)(=O)Cc2ccccc2)c(=O)n1CC(=O)NCc1ccc2[nH]ncc2c1`, affinity on Prothrombin was put at a Ki of 0.0087 µM.
On to `Cc1ccc(NS(=O)(=O)Cc2ccccc2)c(=O)n1CC(=O)NCC1CCc2nc(N)ncc2C1` (stereo unspecified), for which the inhibition constant Ki on Coagulation factor X was determined as 87.3 µM; at Prothrombin, 6.9 µM; on Serine protease 1 [8], 640 µM. The Concentration was 219 µM in the series filed under Homo sapiens [1], greater than 400 µM in the series listed under Homo sapiens [2] and 84 µM in the series filed under Homo sapiens [3].
